According to ChEMBL document CHEMBL1145249, “A potent and selective nonpeptide antagonist of the melanocortin-4 receptor induces food intake in satiated mice” (Bioorg Med Chem Lett, 2005):

What was measured:
Melanocortin receptor 4 [1] = molecular target: T1, Melanocortin receptor 4 (Homo sapiens, UniProt P32245); assay: Intrinsic activity towards human alpha-MSH stimulated cAMP level in HEK293 cells
Melanocortin receptor 3 = Melanocortin receptor 3 (Homo sapiens, UniProt P41968); assay: Binding affinity for melanocortin-3 receptor transfected in HEK 293 cells using [125I]NDP-MSH as radioligand; format: cell-based, HEK293
Outline: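 Competition binding at human MC3 or MC4 receptor stably transfected into HEK293 cells, displacing [125I]-NDP-MSH radioligand; Ki reported; values averaged from three or more independent measurements.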

Melanocortin receptor 4 [2] = molecular target: T1, Melanocortin receptor 4; assay: Binding affinity for melanocortin-4 receptor transfected in HEK 293 cells using [125I]NDP-MSH as radioligand; format: cell-based, HEK293
[3] = molecular target: T2, Melanocyte-stimulating hormone receptor (Homo sapiens, UniProt Q01726); assay: Binding affinity at melanocortin-1 receptor stably transfected in HEK 293 cells using [125I]NDP-MSH as radiolabeled; format: cell-based, HEK293
Outline: (§1)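 Competition binding at human MC1 or MC5 receptor stably expressed in HEK293 cells, with [125I]-NDP-MSH as the displaced radioligand; Ki determined.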
Target sequence in this assay (Q01726 whole entry): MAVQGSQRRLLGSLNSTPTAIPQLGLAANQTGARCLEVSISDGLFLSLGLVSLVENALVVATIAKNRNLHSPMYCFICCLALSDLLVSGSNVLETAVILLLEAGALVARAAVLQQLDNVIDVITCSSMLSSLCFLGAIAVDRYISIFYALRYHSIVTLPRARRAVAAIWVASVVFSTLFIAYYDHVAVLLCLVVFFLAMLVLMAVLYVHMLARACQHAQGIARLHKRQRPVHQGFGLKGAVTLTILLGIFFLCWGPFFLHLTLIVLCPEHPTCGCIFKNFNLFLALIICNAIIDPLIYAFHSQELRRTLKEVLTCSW

Melanocortin receptor 5 = Melanocortin receptor 5 (Homo sapiens, UniProt P33032); assay: Binding affinity at melanocortin-5 receptor stably transfected in HEK 293 cells using [125I]NDP-MSH as radiolabeled; format: cell-based, HEK293
Outline: as §1

Melanocortin receptor 4 [4] = molecular target: T1, Melanocortin receptor 4; assay: Intrinsic activity towards human alpha-MSH stimulated cAMP level in HEK293 cells by 10 uM compound
[5] = molecular target: T2, Melanocyte-stimulating hormone receptor; assay: Percent inhibition of human melanocortin 1 receptor at 10 uM concentration
Target sequence in this assay (Q01726 whole entry, looked up): as the sequence (Q01726 whole entry) above

Sequence of Melanocortin receptor 5 (P33032 whole entry): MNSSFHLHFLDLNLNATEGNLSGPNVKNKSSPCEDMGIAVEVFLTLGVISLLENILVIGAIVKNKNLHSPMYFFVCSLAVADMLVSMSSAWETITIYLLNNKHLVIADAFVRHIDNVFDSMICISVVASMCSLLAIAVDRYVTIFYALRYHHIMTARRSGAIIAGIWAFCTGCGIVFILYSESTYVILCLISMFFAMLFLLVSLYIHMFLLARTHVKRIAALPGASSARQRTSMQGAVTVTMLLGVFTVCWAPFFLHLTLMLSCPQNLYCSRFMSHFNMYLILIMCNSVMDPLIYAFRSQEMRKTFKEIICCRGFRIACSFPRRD
T1 sequence (P32245 whole entry): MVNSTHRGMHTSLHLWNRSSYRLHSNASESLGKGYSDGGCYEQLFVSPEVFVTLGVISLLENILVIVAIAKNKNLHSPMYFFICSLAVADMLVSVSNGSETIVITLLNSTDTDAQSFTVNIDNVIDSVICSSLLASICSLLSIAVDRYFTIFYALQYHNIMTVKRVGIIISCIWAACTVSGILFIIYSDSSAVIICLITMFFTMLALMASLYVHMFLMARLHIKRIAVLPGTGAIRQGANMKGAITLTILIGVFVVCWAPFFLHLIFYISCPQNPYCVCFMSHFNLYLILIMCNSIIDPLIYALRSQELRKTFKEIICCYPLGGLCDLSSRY
Sequence of Melanocortin receptor 3 (P41968 whole entry): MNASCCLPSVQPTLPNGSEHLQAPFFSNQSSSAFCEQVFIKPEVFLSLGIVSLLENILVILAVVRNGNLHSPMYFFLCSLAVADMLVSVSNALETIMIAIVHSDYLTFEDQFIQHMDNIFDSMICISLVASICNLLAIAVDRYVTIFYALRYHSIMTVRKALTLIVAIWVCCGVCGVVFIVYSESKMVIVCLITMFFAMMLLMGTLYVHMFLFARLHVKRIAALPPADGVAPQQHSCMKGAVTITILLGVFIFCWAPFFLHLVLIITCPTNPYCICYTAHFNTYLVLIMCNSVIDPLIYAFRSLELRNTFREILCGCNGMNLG

Row | SMILES | Ki (Melanocortin receptor 3) [nM] | Ki (Melanocortin receptor 4 [2]) [nM] | also measured
1 | O=C(N[C@H](Cc1ccc(Cl)cc1)C(=O)N1CCN(c2ccccc2CNCCc2cccs2)CC1)C1CCCNC1 (some centres not stated) |  |  | IA (Melanocortin receptor 4 [1]): 12%
2 | CN(C)C(=O)N[C@H](Cc1ccc(Cl)cc1Cl)C(=O)N1CCN(c2ccccc2CNCCc2cccs2)CC1 | 560 | 2 | Ki [3]: 6.8 µM; Ki (Melanocortin receptor 5): 350 nM
3 | NCCN[C@H](Cc1ccc(Cl)cc1Cl)C(=O)N1CCN(c2ccccc2CNCCc2cccs2)CC1 |  | 18 | IA (Melanocortin receptor 4 [4]): < 3%
4 | CS(=O)(=O)N[C@H](Cc1ccc(Cl)cc1Cl)C(=O)N1CCN(c2ccccc2CNCCc2cccs2)CC1 |  | 14 | IA (Melanocortin receptor 4 [4]): < 3%
5 | NCCC(=O)N[C@H](Cc1ccc(Cl)cc1Cl)C(=O)N1CCN(c2ccccc2CNCCc2cccs2)CC1 |  |  | IA (Melanocortin receptor 4 [1]): < 3%
6 | CC(C)OC(=O)N[C@H](Cc1ccc(Cl)cc1Cl)C(=O)N1CCN(c2ccccc2CNCCc2cccs2)CC1 | 1300 | 4.5 | inhibition [5]: 9%; Ki (Melanocortin receptor 5): 680 nM
7 | NCCCC(=O)N[C@H](Cc1ccc(Cl)cc1Cl)C(=O)N1CCN(c2ccccc2CNCCc2cccs2)CC1 | 950 | 2 | 
8 | O=C(NC1CCCC1)N[C@H](Cc1ccc(Cl)cc1Cl)C(=O)N1CCN(c2ccccc2CNCCc2cccs2)CC1 | 580 | 1.3 | 
9 | O=C([C@@H](Cc1ccc(Cl)cc1Cl)NCc1ccccc1)N1CCN(c2ccccc2CNCCc2cccs2)CC1 |  | 31 | IA (Melanocortin receptor 4 [4]): < 3%
10 | NCCC(=O)N[C@H](Cc1ccc(Cl)cc1)C(=O)N1CCN(c2ccccc2CNCCc2cccs2)CC1 |  |  | IA (Melanocortin receptor 4 [1]): 14%
11 | O=C(N[C@H](Cc1ccc(Cl)cc1Cl)C(=O)N1CCN(c2ccccc2CNCCc2cccs2)CC1)N1CCCC1 | 670 | 1.5 | Ki [3]: 6.9 µM; Ki (Melanocortin receptor 5): 160 nM
12 | CC(C)(C)NC(=O)N[C@H](Cc1ccc(Cl)cc1Cl)C(=O)N1CCN(c2ccccc2CNCCc2cccs2)CC1 | 1000 | 2.4 | 
13 | O=C(N[C@H](Cc1cccc2ccccc12)C(=O)N1CCN(c2ccccc2CNCCc2cccs2)CC1)OCc1ccccc1 |  | 420 | 
14 | N[C@H](Cc1ccc(Cl)cc1Cl)C(=O)N1CCN(c2ccccc2CNCCc2cccs2)CC1 |  | 94 | IA (Melanocortin receptor 4 [4]): < 3%
15 | CCNC(=O)N[C@H](Cc1ccc(Cl)cc1Cl)C(=O)N1CCN(c2ccccc2CNCCc2cccs2)CC1 | 790 | 1.7 | inhibition [5]: 18%; Ki (Melanocortin receptor 5): 300 nM
16 | CC(=O)N[C@H](Cc1ccc(Cl)cc1Cl)C(=O)N1CCN(c2ccccc2CNCCc2cccs2)CC1 | 570 | 2.4 | inhibition [5]: 31%; Ki (Melanocortin receptor 5): 730 nM
17 | O=C(N[C@H](Cc1ccc(Cl)cc1Cl)C(=O)N1CCN(c2ccccc2CNCCc2cccs2)CC1)OCc1ccccc1 |  | 23 | 
18 | O=C(N[C@H](Cc1ccc(Cl)cc1Cl)C(=O)N1CCN(c2ccccc2CNCCc2cccs2)CC1)OCCF | 790 | 3.2 | Ki [3]: 1 µM; Ki (Melanocortin receptor 5): 560 nM

Row | SMILES | Ki (Melanocortin receptor 3) [nM] | Ki (Melanocortin receptor 4 [2]) [nM] | also measured
19 | COc1ccc2ccccc2c1CCCCN1CCN(CC(c2ccc(F)cc2)N2CCN(C(C)C)CC2)CC1 (configuration not stated) |  | 7.9 | 
20 | CC(C)NC(=O)N[C@H](Cc1ccc(Cl)cc1Cl)C(=O)N1CCN(c2ccccc2CNCCc2cccs2)CC1 | 450 | 1.4 | 
21 | O=C(N[C@H](Cc1ccc(Cl)cc1Cl)C(=O)N1CCN(c2ccccc2CNCCc2cccs2)CC1)c1ccccc1 | 1600 | 3.1 | 
22 | O=C(NC1CC1)N[C@H](Cc1ccc(Cl)cc1Cl)C(=O)N1CCN(c2ccccc2CNCCc2cccs2)CC1 | 860 | 2.1 | 
23 | O=C(NCc1ccccc1F)N[C@H](Cc1ccc(Cl)cc1Cl)C(=O)N1CCN(c2ccccc2CNCCc2cccs2)CC1 |  | 5 | 
24 | O=C(N[C@H](Cc1cscn1)C(=O)N1CCN(c2ccccc2CNCCc2cccs2)CC1)OCc1ccccc1 |  | > 10000 | 
25 | O=C(N[C@H](Cc1csc2ccccc12)C(=O)N1CCN(c2ccccc2CNCCc2cccs2)CC1)OCc1ccccc1 |  | 1100 | 
26 | CC(C)CN[C@H](Cc1ccc(Cl)cc1Cl)C(=O)N1CCN(c2ccccc2CNCCc2cccs2)CC1 |  | 23 | IA (Melanocortin receptor 4 [4]): < 3%
27 | O=C([C@@H](Cc1ccc(Cl)cc1Cl)NCc1nccs1)N1CCN(c2ccccc2CNCCc2cccs2)CC1 |  | 16 | IA (Melanocortin receptor 4 [4]): < 3%
28 | O=C(N[C@H](Cc1ccc(O)cc1)C(=O)N1CCN(c2ccccc2CNCCc2cccs2)CC1)OCc1ccccc1 |  | 5700 | 
29 | O=C(NCCO)N[C@H](Cc1ccc(Cl)cc1Cl)C(=O)N1CCN(c2ccccc2CNCCc2cccs2)CC1 | 390 | 2.9 | inhibition [5]: 8%; Ki (Melanocortin receptor 5): 350 nM
30 | O=C([C@@H](Cc1ccc(Cl)cc1Cl)NCC1CC1)N1CCN(c2ccccc2CNCCc2cccs2)CC1 |  | 18 | IA (Melanocortin receptor 4 [4]): < 3%
31 | O=C(N[C@H](Cc1c[nH]c2ccccc12)C(=O)N1CCN(c2ccccc2CNCCc2cccs2)CC1)OCc1ccccc1 |  | 2300 | 
32 | CCOC(=O)N[C@H](Cc1ccc(Cl)cc1Cl)C(=O)N1CCN(c2ccccc2CNCCc2cccs2)CC1 | 800 | 4.6 | 
33 | O=C(N[C@H](Cc1cnc[nH]1)C(=O)N1CCN(c2ccccc2CNCCc2cccs2)CC1)OCc1ccccc1 |  | 3600 | 
34 | COC(=O)N[C@H](Cc1ccc(Cl)cc1Cl)C(=O)N1CCN(c2ccccc2CNCCc2cccs2)CC1 | 810 | 5 | 
35 | COC(=O)CCC(=O)N[C@H](Cc1ccc(Cl)cc1Cl)C(=O)N1CCN(c2ccccc2CNCCc2cccs2)CC1 | 830 | 2.8 | 
